Calls of active or inactive are those of the source. No cut-off for these calls is given here.
Tests used:
[1] = Inhibition of amyloid beta (1 to 40) fibril formation at 10 uM after 8 days by thioflavin T fluorescent dye assay
Outline: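 Compound at 10 µM was co-incubated for eight days with Aβ40 (50 µM) in the presence of thioflavin T. Dye fluorescence was read at 485 nm and expressed as percent of the control assay with Aβ40 alone.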

[2] = Induction of amyloid beta 40 fibril disassembly at 1:2 compound:amyloid-beta ratio
Outline: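 Fresh preformed Aβ40 fibrils were incubated at 37 °C with compound at a compound/Aβ ratio of 1/2. Disassembly was followed by the change in thioflavin T fluorescence.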

Mus musculus = species on record: Mus musculus; test: Binding affinity to beta amyloid plaque in triple transgenic alzheimer disease mouse model hippocampus at 100 uM after 90 mins by fluorescence microscopy; format: tissue-based
Outline: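 Plaque labeling was read from the compound's native fluorescence with fluorescein optics. Plaques were confirmed by thioflavin S staining of adjacent sections. Controls were age-matched wild-type sections, untreated sections and DAPI counterstain.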

[3] = Inhibition of amyloid beta (1 to 40) fibril formation at 10 uM after 8 days by thioflavin T fluorescent dye assay

inhibition [1] | SMILES | other results
Active | C#CCOC(=O)Nc1ccc2cc3ccc(NC(C)=O)cc3nc2c1 | 
80% | COc1cc(/C=C/C(=O)CC(=O)/C=C/c2ccc(O)c(OC)c2)ccc1O | Activity [2]: 90%
50% | C#CCNCCC(=O)Nc1ccc2cc3ccc(NC(C)=O)cc3nc2c1 | 
50% | COc1ccc2c(c1)CN1c3ccc(OC)cc3CN2C1CCCCCCCn1cc(COC(=O)Nc2ccc3cc4ccc(NC(C)=O)cc4nc3c2)nn1 | 
50% | CC(=O)Nc1ccc2cc3ccc(NC(=O)Cn4cc(CNC(=O)CCCCC5CCSS5)nn4)cc3nc2c1 (centres undefined) | 
50% | COc1ccc2c(c1)CN1c3ccc(OC)cc3CN2C1CCCCCCCn1cc(CNCCC(=O)Nc2ccc3cc4ccc(NC(C)=O)cc4nc3c2)nn1 | Activity (Mus musculus): Active
 | C#CCNC(=O)CCCCC1CCSS1 (racemic) | inhibition [3]: inactive
50% | CC(=O)Nc1ccc2cc3ccc(NC(=O)CCNC(=O)CCCCC4CCSS4)cc3nc2c1 (centres undefined) | 
50% | CC(=O)Nc1ccc2cc3ccc(NC(=O)CN=[N+]=[N-])cc3nc2c1 | 
 | COc1ccc2c(c1)CN1c3ccc(OC)cc3CN2C1CCCCCCCN=[N+]=[N-] | inhibition [3]: inactive
50% | CC(=O)Nc1ccc2cc3ccc(NC(=O)CCN)cc3nc2c1 | 
 | O=C(O)CCCCC1CCSS1 (centres undefined) | Activity [2]: 60%

From ChEMBL document CHEMBL1759946, “Proflavine derivatives as fluorescent imaging agents of amyloid deposits” (Bioorg Med Chem Lett, 2011)
